Data from ChEMBL document CHEMBL1944596, “7,8-dichloro-1-oxo-β-carbolines as a versatile scaffold for the development of potent and selective kinase inhibitors with unusual binding modes” (J Med Chem, 2012).

Legend:
[1] = biological target: AP2-associated protein kinase 1 (Homo sapiens) (UniProt Q2M2I8); assay: Binding affinity to AAK1 assessed as change in thermal denaturation at 10 uM by thermal stability shift assay
Method in brief: (§1)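 Each compound was screened across a kinase panel by thermal stability shift assay. The read-out was the shift in protein melting temperature (ΔTm, in °C) relative to the unliganded kinase. A ΔTm of 4.0 °C served as the hit cutoff.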

[2] = biological target: Death-associated protein kinase 3 (Homo sapiens) (UniProt O43293); assay: Binding affinity to N-terminus His6-tagged DAPK3 expressed in Escherichia coli BL21 (DE3) cells coexpressing pCOEX assessed as change in thermal denaturation at 10 uM by thermal stability shift assay
Method in brief: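 DAPK3 was expressed in E. coli grown in TB with kanamycin and chloramphenicol at 37 °C, cooled to 25 °C, and induced with 0.5 mM IPTG. Binding was read as thermal-shift ΔTm in °C.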

[3] = biological target: T1, Myosin light chain kinase family member 4 (Homo sapiens) (UniProt Q86YV6); assay: Binding affinity to SGK085 assessed as change in thermal denaturation at 10 uM by thermal stability shift assay; method in brief: as §1
T1 sequence (whole entry): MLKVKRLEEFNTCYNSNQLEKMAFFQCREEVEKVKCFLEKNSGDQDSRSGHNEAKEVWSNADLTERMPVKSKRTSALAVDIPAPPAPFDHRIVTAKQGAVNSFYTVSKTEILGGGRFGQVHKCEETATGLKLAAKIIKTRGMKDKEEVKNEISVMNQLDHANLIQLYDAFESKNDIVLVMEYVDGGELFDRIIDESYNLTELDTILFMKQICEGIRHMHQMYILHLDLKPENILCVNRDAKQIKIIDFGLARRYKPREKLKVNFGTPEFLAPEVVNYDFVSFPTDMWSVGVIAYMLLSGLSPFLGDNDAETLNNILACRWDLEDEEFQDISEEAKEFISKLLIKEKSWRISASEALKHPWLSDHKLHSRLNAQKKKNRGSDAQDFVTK

[4] = biological target: Serine/threonine-protein kinase pim-1 (Homo sapiens, UniProt P11309); assay: Binding affinity to PIM1 assessed as change in thermal denaturation at 10 uM by thermal stability shift assay; method in brief: as §1
[5] = biological target: Dual specificity protein kinase CLK4 (Homo sapiens) (UniProt Q9HAZ1); assay: Binding affinity to CLK4 assessed as change in thermal denaturation at 10 uM by thermal stability shift assay; method in brief: as §1
[6] = biological target: T2, Serine/threonine-protein kinase 17B (Homo sapiens) (UniProt O94768); assay: Binding affinity to DRAK2 assessed as change in thermal denaturation at 10 uM by thermal stability shift assay; method in brief: as §1
T2 sequence (whole entry): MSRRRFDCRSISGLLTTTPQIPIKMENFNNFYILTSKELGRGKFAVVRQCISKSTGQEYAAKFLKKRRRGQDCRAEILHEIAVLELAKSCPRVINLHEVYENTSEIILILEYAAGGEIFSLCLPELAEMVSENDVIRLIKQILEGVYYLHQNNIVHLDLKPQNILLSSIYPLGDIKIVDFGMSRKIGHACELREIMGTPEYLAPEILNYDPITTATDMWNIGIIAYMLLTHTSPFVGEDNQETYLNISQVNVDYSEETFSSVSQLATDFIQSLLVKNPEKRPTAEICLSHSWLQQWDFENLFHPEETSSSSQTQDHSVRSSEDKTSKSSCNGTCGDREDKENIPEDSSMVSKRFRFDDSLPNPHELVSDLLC

[7] = biological target: Dual specificity protein kinase CLK1 (Homo sapiens) (UniProt P49759); assay: Binding affinity to CLK1 assessed as change in thermal denaturation at 10 uM by thermal stability shift assay; method in brief: as §1
[8] = biological target: T3, Cyclin-G-associated kinase (Homo sapiens) (UniProt O14976); assay: Binding affinity to GAK assessed as change in thermal denaturation at 10 uM by thermal stability shift assay; method in brief: as §1
T3 sequence (whole entry): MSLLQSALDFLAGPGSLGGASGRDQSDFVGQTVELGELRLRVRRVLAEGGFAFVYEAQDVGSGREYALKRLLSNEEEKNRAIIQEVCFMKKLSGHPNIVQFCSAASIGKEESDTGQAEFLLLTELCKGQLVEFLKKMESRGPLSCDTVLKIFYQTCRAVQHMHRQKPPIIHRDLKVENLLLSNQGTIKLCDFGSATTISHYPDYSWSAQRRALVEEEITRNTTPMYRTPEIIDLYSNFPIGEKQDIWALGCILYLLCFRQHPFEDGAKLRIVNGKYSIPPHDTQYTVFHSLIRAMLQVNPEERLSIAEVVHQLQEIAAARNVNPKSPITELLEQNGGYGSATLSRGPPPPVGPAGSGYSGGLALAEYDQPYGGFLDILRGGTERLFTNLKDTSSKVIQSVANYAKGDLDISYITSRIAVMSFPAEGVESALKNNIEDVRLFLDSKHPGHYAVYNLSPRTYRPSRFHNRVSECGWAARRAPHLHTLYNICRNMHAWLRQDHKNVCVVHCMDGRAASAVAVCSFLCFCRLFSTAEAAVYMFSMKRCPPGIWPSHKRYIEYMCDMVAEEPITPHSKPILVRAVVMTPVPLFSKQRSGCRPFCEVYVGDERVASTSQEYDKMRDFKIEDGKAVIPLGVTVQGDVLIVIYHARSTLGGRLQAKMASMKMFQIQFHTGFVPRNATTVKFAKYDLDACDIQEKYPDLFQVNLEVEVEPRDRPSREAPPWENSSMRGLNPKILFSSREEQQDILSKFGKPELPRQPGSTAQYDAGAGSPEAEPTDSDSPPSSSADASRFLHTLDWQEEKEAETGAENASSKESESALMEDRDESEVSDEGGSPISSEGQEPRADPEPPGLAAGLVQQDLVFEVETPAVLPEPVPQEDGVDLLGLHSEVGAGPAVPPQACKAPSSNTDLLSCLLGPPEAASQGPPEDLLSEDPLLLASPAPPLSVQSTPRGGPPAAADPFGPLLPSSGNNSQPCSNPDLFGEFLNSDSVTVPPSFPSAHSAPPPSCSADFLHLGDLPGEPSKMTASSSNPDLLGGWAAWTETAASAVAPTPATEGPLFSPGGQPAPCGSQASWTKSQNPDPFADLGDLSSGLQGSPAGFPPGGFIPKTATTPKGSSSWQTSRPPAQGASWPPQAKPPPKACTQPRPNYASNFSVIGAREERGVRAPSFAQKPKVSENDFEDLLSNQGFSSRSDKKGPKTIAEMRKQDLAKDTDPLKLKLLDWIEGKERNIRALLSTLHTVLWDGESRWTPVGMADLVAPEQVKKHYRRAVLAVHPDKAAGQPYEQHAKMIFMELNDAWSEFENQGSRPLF

[9] = biological target: Casein kinase II subunit alpha' (Homo sapiens) (UniProt P19784); assay: Binding affinity to CK2alpha2 assessed as change in thermal denaturation at 10 uM by thermal stability shift assay; method in brief: as §1
[10] = biological target: T4, Serine/threonine-protein kinase 17A (Homo sapiens) (UniProt Q9UEE5); assay: Binding affinity to DRAK1 assessed as change in thermal denaturation at 10 uM by thermal stability shift assay; method in brief: as §1
T4 sequence (whole entry): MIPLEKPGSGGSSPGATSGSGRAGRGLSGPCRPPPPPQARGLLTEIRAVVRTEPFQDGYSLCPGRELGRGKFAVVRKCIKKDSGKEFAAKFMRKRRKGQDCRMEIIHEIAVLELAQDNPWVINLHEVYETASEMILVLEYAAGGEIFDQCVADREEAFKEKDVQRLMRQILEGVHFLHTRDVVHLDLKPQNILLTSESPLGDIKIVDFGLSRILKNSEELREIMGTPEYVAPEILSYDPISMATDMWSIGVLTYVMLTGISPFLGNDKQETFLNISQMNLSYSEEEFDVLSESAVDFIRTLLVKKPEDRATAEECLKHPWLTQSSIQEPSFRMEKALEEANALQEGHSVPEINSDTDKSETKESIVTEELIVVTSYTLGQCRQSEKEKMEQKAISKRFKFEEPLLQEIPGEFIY

[11] = biological target: Serine/threonine-protein kinase pim-3 (Homo sapiens, UniProt Q86V86); assay: Binding affinity to PIM3 assessed as change in thermal denaturation at 10 uM by thermal stability shift assay; method in brief: as §1
MOLM-13 = assay: Growth inhibition of human MOLM13 cells after 48 hrs by WST-1 assay; assay type: functional, cell-based; details: MOLM-13, 48 h
Method in brief: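 Inhibitor at 0–10 μM added to the culture medium for 48 h. Proliferation and viability were read with WST-1 reagent. Survival was expressed as a percentage of control cultures, and IC50 was fitted from the concentration series.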

MV4-11 = assay: Growth inhibition of human MV4-11 cells after 48 hrs by WST-1 assay; assay type: functional, cell-based; details: MV4-11, 48 h
Method in brief: (§2)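 Compound (0–10 μM) added to the culture medium and incubated 48 h. Proliferation and viability read by WST-1 reagent. Survival expressed as percentage of control cultures and IC50 derived by curve fitting.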

[12] = Growth inhibition of human SEM cells after 48 hrs by WST-1 assay; assay type: functional, cell-based; method in brief: as §2
K562 = assay: Growth inhibition of human K562 cells after 48 hrs by WST-1 assay; assay type: functional, cell-based; details: K562, 48 h; method in brief: as §2
[13] = Growth inhibition of human RS4:11 cells after 48 hrs by WST-1 assay; assay type: functional, cell-based; details: RS4-11, 48 h; method in brief: as §2

Chain of Dual specificity protein kinase CLK4 (Homo sapiens) (Q9HAZ1 whole entry, looked up): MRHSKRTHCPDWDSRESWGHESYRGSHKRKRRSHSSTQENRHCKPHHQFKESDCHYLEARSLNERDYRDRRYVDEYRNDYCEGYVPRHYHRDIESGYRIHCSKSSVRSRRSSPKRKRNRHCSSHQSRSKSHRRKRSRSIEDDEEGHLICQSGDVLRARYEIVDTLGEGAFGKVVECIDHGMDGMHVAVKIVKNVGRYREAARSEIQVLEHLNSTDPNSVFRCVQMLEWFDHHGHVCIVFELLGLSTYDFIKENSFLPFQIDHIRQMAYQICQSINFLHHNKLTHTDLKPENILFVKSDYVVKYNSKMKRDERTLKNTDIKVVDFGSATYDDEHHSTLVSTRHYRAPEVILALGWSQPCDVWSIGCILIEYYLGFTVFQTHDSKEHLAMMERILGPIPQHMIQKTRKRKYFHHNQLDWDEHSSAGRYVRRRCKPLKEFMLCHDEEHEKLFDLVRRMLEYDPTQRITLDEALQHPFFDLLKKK
Chain of AP2-associated protein kinase 1 (Homo sapiens) (Q2M2I8 whole entry, looked up): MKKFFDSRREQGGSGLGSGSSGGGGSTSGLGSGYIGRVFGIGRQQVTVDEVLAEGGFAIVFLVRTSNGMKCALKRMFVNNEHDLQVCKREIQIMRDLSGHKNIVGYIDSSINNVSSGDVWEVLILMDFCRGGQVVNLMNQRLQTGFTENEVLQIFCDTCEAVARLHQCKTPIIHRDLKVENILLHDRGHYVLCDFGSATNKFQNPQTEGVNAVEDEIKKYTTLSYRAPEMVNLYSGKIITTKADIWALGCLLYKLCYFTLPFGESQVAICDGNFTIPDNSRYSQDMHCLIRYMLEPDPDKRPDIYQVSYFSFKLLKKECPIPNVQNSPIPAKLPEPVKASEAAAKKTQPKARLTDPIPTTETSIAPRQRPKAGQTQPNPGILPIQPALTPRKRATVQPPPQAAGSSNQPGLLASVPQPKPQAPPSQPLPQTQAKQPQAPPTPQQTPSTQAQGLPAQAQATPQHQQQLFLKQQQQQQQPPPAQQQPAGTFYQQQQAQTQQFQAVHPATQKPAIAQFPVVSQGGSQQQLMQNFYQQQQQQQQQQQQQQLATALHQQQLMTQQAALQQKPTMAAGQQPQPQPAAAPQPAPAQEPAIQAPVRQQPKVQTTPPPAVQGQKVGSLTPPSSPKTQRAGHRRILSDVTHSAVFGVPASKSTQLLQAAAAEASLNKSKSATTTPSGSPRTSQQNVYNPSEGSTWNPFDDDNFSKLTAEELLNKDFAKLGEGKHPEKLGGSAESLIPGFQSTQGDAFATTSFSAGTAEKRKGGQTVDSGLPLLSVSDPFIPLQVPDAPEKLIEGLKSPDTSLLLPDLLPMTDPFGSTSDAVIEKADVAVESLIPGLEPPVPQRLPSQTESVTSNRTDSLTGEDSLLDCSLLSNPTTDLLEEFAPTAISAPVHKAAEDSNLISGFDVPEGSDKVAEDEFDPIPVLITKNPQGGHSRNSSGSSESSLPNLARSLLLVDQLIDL
Chain of Serine/threonine-protein kinase pim-1 (P11309 whole entry, looked up): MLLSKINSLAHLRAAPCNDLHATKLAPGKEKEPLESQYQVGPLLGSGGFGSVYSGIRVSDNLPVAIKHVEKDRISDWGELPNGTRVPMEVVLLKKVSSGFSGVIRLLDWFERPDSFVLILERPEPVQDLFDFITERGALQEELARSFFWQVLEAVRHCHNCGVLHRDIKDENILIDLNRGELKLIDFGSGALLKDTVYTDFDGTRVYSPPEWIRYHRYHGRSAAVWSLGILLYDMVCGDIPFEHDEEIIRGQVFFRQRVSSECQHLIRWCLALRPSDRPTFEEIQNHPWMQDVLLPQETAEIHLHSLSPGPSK
Chain of Dual specificity protein kinase CLK1 (Homo sapiens) (P49759 whole entry, looked up): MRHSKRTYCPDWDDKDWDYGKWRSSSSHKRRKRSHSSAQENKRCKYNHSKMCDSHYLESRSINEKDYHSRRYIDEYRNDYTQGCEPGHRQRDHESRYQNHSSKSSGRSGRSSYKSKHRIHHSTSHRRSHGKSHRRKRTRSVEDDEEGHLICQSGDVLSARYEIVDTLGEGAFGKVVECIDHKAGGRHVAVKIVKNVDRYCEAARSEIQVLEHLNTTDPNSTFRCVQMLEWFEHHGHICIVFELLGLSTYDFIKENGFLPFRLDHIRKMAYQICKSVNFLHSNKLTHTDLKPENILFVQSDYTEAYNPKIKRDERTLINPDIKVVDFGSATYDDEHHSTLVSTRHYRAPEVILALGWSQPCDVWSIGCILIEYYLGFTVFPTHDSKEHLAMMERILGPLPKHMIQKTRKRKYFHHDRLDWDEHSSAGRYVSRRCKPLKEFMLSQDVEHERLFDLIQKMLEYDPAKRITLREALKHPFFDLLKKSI
Chain of Casein kinase II subunit alpha' (Homo sapiens) (P19784 whole entry, looked up): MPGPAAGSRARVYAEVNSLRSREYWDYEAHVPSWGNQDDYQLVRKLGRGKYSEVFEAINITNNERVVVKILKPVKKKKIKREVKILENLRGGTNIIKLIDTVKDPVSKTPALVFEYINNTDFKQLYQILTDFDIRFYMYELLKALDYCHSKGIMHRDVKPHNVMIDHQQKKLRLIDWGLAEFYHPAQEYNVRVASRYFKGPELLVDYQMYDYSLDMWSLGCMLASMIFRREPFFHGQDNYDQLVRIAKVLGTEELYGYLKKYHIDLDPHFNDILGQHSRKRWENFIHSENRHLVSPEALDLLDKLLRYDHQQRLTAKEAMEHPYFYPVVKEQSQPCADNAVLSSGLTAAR
Chain of Death-associated protein kinase 3 (Homo sapiens) (O43293 whole entry, looked up): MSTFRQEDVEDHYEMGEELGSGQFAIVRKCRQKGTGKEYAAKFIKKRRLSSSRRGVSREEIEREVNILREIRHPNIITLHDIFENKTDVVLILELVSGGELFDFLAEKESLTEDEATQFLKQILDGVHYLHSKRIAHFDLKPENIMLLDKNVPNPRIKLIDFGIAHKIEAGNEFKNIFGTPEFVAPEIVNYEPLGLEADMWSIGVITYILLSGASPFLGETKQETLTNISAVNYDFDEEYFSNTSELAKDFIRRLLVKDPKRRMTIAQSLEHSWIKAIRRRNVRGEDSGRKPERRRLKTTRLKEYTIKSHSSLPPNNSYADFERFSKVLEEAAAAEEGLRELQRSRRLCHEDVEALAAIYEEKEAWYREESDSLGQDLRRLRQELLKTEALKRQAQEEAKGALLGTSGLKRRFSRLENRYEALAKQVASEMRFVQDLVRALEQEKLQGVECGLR

Row | Compound | ΔTm [1] | ΔTm [2] | ΔTm [3] | ΔTm [4] | ΔTm [5] | ΔTm [6] | ΔTm [7] | ΔTm [8] | ΔTm [9] | ΔTm [10] | ΔTm [11] | IC50 (MOLM-13) | IC50 (MV4-11) | IC50 [12] | IC50 (K562) | IC50 [13]
1 | Cn1c2c(c3ccc(Cl)c(Cl)c31)C(C#N)C1(CCCCC1)NC2=O (racemic) | 1.7 °C | 4.7 °C | 0.5 °C | 4.7 °C | 1.1 °C | 2.9 °C | 4 °C | 0.9 °C | 0.8 °C | 3 °C | 4 °C | – | – | – | – | –
2 | CC(=O)c1cccc(-c2cnc3ccc(NCC4CC4)nn23)c1 | – | – | – | – | – | – | – | – | – | – | – | 0.3 µM | 0.4 µM | 6 µM | 8 µM | 8.8 µM
